Assay results published in publication PMC10763047 (Chemical Science, 2023).

Assays:
[1] = molecular target: p110α (Homo sapiens, UniProt P42336, E545K); experiment: Western blot of p110α degradation in MCF7 cells; format: cell-based; conditions: pretreatment before WJ112-14
How it was run: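 MCF7 cells (p110α E545K) were exposed to test compound for 6 h, or 6 h and 24 h in some runs. Integrated PI3Kα western blot signals were normalised to α-tubulin and DMSO. SD came from biological triplicates at selected concentrations. Mechanistic runs used pretreatment with bortezomib, MLN4924 or TAK-243, a glutarimide-methylated CRBN-binding-dead analogue, and washout to follow p110α recovery.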

[2] = test system: p110α; experiment: Western blot of p110α degradation in a panel of cell lines; format: cell-based; conditions: MCF7 and T47D cell lines

p110α (Homo sapiens, UniProt P42336, E545K), sequence (P42336 whole entry E545K): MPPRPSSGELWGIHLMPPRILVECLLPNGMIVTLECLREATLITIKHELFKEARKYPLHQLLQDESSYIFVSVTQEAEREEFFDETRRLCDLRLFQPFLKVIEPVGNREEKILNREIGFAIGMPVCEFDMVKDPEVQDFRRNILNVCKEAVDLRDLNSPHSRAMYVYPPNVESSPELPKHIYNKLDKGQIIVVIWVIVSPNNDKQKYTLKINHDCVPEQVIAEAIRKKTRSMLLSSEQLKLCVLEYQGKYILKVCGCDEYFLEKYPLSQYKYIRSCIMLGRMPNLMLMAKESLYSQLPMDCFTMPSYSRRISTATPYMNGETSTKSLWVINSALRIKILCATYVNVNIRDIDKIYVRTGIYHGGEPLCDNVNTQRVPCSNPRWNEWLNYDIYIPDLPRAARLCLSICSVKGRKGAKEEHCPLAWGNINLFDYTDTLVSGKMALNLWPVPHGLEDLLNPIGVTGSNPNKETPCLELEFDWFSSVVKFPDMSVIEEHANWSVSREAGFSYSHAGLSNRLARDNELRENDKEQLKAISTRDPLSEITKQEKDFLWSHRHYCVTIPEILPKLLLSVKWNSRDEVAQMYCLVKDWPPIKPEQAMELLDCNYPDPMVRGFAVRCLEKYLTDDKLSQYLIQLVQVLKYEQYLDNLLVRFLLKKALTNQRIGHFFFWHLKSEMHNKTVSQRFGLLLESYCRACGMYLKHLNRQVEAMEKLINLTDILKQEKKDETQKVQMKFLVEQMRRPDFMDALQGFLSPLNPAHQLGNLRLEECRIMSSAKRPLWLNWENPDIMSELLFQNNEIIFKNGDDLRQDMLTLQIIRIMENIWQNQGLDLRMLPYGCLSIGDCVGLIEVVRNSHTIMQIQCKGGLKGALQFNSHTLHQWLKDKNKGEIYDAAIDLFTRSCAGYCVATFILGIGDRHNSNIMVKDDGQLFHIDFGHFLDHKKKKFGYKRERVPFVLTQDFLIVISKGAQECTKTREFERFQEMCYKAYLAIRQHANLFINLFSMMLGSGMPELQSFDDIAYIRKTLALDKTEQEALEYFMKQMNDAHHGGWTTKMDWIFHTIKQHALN
p110α (Homo sapiens, UniProt P42336, E545K), sequence (P27986 whole entry partner): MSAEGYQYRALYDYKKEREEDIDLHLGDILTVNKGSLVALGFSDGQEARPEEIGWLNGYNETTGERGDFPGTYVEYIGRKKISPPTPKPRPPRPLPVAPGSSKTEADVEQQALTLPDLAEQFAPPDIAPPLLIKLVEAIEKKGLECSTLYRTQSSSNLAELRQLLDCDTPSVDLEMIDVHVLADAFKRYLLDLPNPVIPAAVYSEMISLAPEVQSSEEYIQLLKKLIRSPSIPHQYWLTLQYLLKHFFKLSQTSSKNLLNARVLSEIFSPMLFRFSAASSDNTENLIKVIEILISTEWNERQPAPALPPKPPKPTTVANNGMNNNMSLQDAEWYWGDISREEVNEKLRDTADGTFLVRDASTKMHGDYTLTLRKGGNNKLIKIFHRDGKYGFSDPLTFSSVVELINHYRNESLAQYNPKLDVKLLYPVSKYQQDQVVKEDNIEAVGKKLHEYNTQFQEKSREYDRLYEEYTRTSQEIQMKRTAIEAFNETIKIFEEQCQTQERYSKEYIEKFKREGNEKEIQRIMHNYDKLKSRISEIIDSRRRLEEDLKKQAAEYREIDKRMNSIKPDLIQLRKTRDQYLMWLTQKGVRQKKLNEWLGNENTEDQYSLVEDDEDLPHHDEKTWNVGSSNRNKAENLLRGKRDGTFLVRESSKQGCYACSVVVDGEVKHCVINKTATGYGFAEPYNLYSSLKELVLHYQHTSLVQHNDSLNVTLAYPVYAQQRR

rescue of p110α from WJ112-14 degradation by pretreatment [1] | Compound | p110α degradation [2]
full rescue of p110α | CC(C)C[C@H](NC(=O)[C@H](Cc1ccccc1)NC(=O)c1cnccn1)B(O)O [bortezomib] | 
 | Cc1nc(-c2cn3c(n2)-c2ccc(-c4cnn(C(C)(C)C(N)=O)c4)cc2OCC3)n(C(C)C)n1 [taselisib] | inactive
full rescue of p110α | NS(=O)(=O)OC[C@H]1C[C@@H](Nc2ccnc3cc(-c4cccc(SC(F)(F)F)c4)nn23)[C@H](O)[C@@H]1O [TAK-243] | 
full rescue of p110α | NS(=O)(=O)OC[C@@H]1C[C@@H](n2ccc3c(N[C@H]4CCc5ccccc54)ncnc32)C[C@@H]1O [MLN4924] | 
rescue of p110α | Nc1cccc2c1C(=O)N(C1CCC(=O)NC1=O)C2=O (centres unmarked) [pomalidomide] | 
